An excerpt weighted towards active compounds, which were near 29% of everything screened.
Ecoli WT expand = E. coli BW25113 growth inhibition, expanded screen. AID 710. growth inhibition, % at 100 µM. 98,000 compounds, 0.15% hits. OD600 absorbance;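 active = growth inhibition above about 50% at one test dose, limit read from the data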;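 note: growth measured after 20 h incubation at 37 °C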
CYP2C9 inhib = inhibitors of human CYP2C9; P11712; CYP2C9 Supersomes, luciferin-H conversion, luminescence; inhibition, % at 5 µM; 96,000 compounds, 20% hits;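 active = blocking of liver enzyme CYP2C9 beyond about 50% at 5 µM, limit read from the data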
CYP2C19 inh = inhibitors of human CYP2C19 | CYP2C19 Supersomes, luciferin-H EGE luminescence, 30 min | inhibition, % at 5 µM | 96,000 compounds, 21% hits | AID 778;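 active = CYP2C19 inhibition above a set limit at 5 µM in the primary screen, cut at about 50% in these data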;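 note: plate controls were negative control wells for no effect and 2.5 mM tranylcypromine positive control for full effect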
Target sequence (P33261 whole entry, looked up): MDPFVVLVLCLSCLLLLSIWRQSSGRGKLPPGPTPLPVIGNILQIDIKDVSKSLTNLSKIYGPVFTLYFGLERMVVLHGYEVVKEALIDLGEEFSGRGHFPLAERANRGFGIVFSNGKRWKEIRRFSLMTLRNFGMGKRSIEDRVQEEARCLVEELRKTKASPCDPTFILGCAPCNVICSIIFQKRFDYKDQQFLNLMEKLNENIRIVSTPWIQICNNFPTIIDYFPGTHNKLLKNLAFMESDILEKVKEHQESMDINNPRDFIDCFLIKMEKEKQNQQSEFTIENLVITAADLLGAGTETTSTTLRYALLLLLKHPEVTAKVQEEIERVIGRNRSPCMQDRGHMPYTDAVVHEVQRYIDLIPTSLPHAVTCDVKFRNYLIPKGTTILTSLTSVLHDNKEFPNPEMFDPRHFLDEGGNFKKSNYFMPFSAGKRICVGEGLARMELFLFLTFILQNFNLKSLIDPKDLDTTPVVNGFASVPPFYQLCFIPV
CYP2C9 activ = activators of human CYP2C9; recombinant CYP2C9, luciferin-H conversion, luminescence; stronger effect = higher value; factor 1 = untreated enzyme, 0 = blocked; activation factor at 5 µM; 96,000 compounds, 1.4% hits;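 active = activation factor of 2 or more for CYP2C9 at a 5 µM dose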;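 note: 0 = sulfaphenazole-blocked wells and 1 = vehicle-only wells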
Ecoli tolC = growth inhibitors of E. coli BW25113 tolC mutant; OD615; growth inhibition, % at 10 µM (by protocol); 65,000 compounds, 2.2% hits;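 active = growth inhibition at or above a cutoff equal to the mean over every tested compound plus 3 SD, cut at about 60% in these data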;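 note: growth measured after 20 h incubation at 37 °C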
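Test system: E. coli BW25113 ΔtolC::kan bacteria; incubation: 37 °C, 20 h exposure; medium: LB broth supplemented with 50 µg/mL kanamycin; read-out basis: percent growth inhibition; signal: A615 absorbance measurement; compound: 10 µM final, single dose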
CYP2C19 act = cytochrome P450 2C19 (human) activation. P33261. recombinant CYP2C19, luciferin-H EGE luminescence; stronger effect = higher value; 0 = fully inhibited enzyme, 1 = untreated enzyme. AID 1025. 96,000 tested, under 10 active. activation factor at 5 µM;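 active = activation factor of at least 2 at 5 µM in the primary screen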;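 note: 0 = wells with 2.5 mM tranylcypromine and 1 = vehicle-only wells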
* hit, by the source's call; x = no result given.

SMILES | Ecoli WT expand | CYP2C9 inhib | CYP2C19 inh | CYP2C9 activ | Ecoli tolC | CYP2C19 act
N=c1nc(SCCC(=O)O)ss1 | 5.0 | 0.8 | -1.9 | 1 | -21.2 | 1
CCn1c(SCC(=O)Nc2cc(OC)c(OC)c(OC)c2)nnc1-c1cccs1 | -1.0 | 52.5* | 19.2 | 0.5 | 8.3 | 0.8
Cc1cc(NC(=O)CCCSc2nc(-c3ccco3)cc(C(F)(F)F)n2)no1 | -10.0 | 21.2 | 8.1 | 0.8 | -10.1 | 0.9
CCOc1ccc(-c2nnc(N)o2)cc1 | -12.0 | -13.2 | -2.2 | 1.1 | -19.1 | 1
COCCCNC(=S)NC1CC2CCCC(C1)N2Cc1cccs1 (stereo not given) | -5.0 | 14.5 | 1.4 | 0.9 | x | 1
COc1cccc(C2c3c(-c4cc(Cl)c(C)cc4O)n[nH]c3C(=O)N2Cc2cccnc2)c1 (stereo not given) | -3.0 | 72.0* | 42.8 | 0.3 | x | 0.6
CN1CCN(C(=O)/C(=C/c2ccccc2)c2ccccc2)CC1 | 2.0 | 8.6 | 33.5 | 0.9 | x | 0.7
CC(=O)Nc1ccc(NC(=O)Cn2cc3c(n2)CCC(C)C3)cc1 (stereo not given) | 4.0 | x | x | x | 7.6 | x
CCOC(=O)CC(=O)CSc1nnc(Cn2c(=O)sc3ccccc32)n1C | -11.0 | 0.1 | 2.0 | 1 | -9.2 | 1
CCCCn1nnnc1NCc1cccs1 | -2.0 | 18.1 | 64.7* | 0.8 | -1.5 | 0.4
COc1ccc(C)cc1S(=O)(=O)N(CC(N)=O)Cc1ccccc1 | 0.0 | 33.2 | 98.6* | 0.7 | -5.1 | 0
COc1ccc(NC(=O)C2CCCO2)cc1OC (stereo not given) | -3.0 | 7.7 | -7.3 | 0.9 | x | 1.1
CCN(CC1COc2ccccc2O1)C(=S)Nc1ccccc1 (stereo not given) | 5.0 | 42.0 | 56.5* | 0.6 | x | 0.4
COc1cccc(-c2noc(C3CCCN(S(=O)(=O)c4cccc(Cl)c4C)C3)n2)c1 (stereo not given) | -27.0 | 51.4* | 40.4 | 0.5 | 29.8 | 0.6
CCCN1/C(=C2/SC(=S)N(CC)C2=O)C=Cc2ccccc21 | -27.0 | 7.9 | 37.4 | 0.9 | x | 0.6
Cc1nn(CC(=O)NCc2ccc(OC(C)C)cc2)c(=O)c2cc3occc3n12 | -4.0 | -31.7 | 8.2 | 1.3 | x | 0.9
Cc1ccc(C(=O)N2CC3(C(C)C)CN(C(=O)c4ccc(C)cc4)CC(C(C)C)(C2)C3=O)cc1 | -3.0 | 6.5 | 11.4 | 0.9 | x | 0.9
CCSC1=C(C#N)C2(CCCC2)C(C#N)=C(N)N1 | -6.0 | 95.1* | 95.3* | 0 | 14.9 | 0
CNC(=O)NC(=O)CSc1ncc(C(F)(F)F)cc1Cl | 3.0 | -20.8 | 0.6 | 1.2 | -14.8 | 1
Cc1ccc(C(C)n2cc(C(=O)NCc3ccncc3)nn2)cc1 (stereo not given) | 0.0 | 88.7* | 43.1 | 0.1 | -8.4 | 0.6
COCCCn1c(SCC(=O)OC2CCCCC2)nnc1-c1ccco1 | 9.0 | -122.6 | 22.2 | 2.2* | 4.6 | 0.8
O=C(Cc1cccs1)NCc1cccs1 | 9.0 | 14.2 | 46.5 | 0.9 | -8.2 | 0.5
CN1c2ccccc2-c2nc3ccccc3n2C1c1ccncc1 (stereo not given) | -10.0 | 95.1* | 95.8* | 0 | 6.6 | 0
Cc1ccc2cccc(SCC(=O)NCc3ccco3)c2n1 | 0.0 | -50.9 | 81.8* | 1.5 | -6.8 | 0.2
CCOC(=O)C1=C(C)Nc2nc(SCC)[nH]c(=O)c2C1c1ccncc1 (stereo not given) | 0.0 | 63.5* | 83.8* | 0.4 | 0.0 | 0.2
SMILES | Ecoli WT expand | CYP2C9 inhib | CYP2C19 inh | CYP2C9 activ | Ecoli tolC | CYP2C19 act
O=C(CSc1n[nH]c(-c2ccco2)n1)Nc1sc2c(c1C(=O)Nc1ccccc1)CCCC2 | -8.0 | 84.1* | 47.9 | 0.2 | 14.3 | 0.5
CCOC(=O)c1sc(NC(=O)c2cccnc2)c(C#N)c1C | -20.0 | 94.2* | -4.5 | 0.1 | x | 1
Cn1cc(C(=O)c2ccc(Cl)cc2Cl)cc1C(=O)N/N=C(\N)COc1cccc(C(F)(F)F)c1 | -8.0 | 61.9* | 64.0* | 0.4 | x | 0.4
CS(=O)(=O)N1CCC(C(=O)NCc2ccco2)CC1 | 2.0 | -20.4 | -18.6 | 1.2 | -13.7 | 1.2
CC(C)c1nc(SCC(=O)Nc2ccc3c(c2)OCO3)n[nH]1 | 7.0 | 22.2 | 73.3* | 0.8 | x | 0.3
O=C(Nc1ccc(N2CCOCC2)c(Cl)c1)c1ccc(Br)o1 | 9.0 | 50.8* | 57.8* | 0.5 | 19.7 | 0.4
O=[N+]([O-])c1ccc(N=Nc2ccc(O)cc2O)cc1 | -1.0 | 57.4* | 69.4* | 0.4 | x | 0.3
CC(=O)Nc1nc(CC(C)C)cc(-c2ccco2)c1C#N | 3.0 | 1.0 | -11.1 | 1 | 1.5 | 1.1
C=CCn1c(COc2ccccc2)nnc1SC(C)C(=O)N/N=C/c1cc(Cl)ccc1O (stereo not given) | 11.0 | 50.0* | 35.1 | 0.5 | x | 0.6
COc1c(C)cccc1C(=O)Nc1ccc(N2CCN(S(C)(=O)=O)CC2)cc1 | -1.0 | -1.4 | -1.1 | 1 | -11.8 | 1
COc1cccc2cc(C(=O)N3CCc4ccccc4C3)c(=O)oc12 | 1.0 | -97.3 | 26.7 | 2* | 5.1 | 0.7
Cc1ccnc(SCC(=O)n2c3c(c4ccccc42)CC(C)CC3)n1 (stereo not given) | -2.0 | 10.6 | 23.8 | 0.9 | x | 0.8
CS(=O)(=O)N1CCN(c2ccccc2NC(=O)Cc2ccc(Cl)cc2)CC1 | -3.0 | 32.4 | 13.8 | 0.7 | 11.0 | 0.9
COc1ccc2[nH]c(=O)c(CN(Cc3cccnc3)C(=O)Nc3ccccc3)cc2c1 | -5.0 | 88.3* | 87.8* | 0.1 | -0.9 | 0.1
Cc1nc2cc(C(F)(F)F)ccc2n1C1CCN(CC(=O)NC(C)(C)C)CC1 | 6.0 | 12.4 | 32.8 | 0.9 | 4.8 | 0.7
CCCCn1nc2cc(C(=O)NC3CCCc4ccccc43)ccc2c1OCC (stereo not given) | 1.0 | 18.4 | 11.2 | 0.8 | x | 0.9
CCOC(=O)C1=C(C)Nc2nc(C)nn2C1c1ccc(OC)c(OC)c1 (stereo not given) | x | x | x | x | -8.2 | x
COc1ccc(NC(=O)c2ccccc2C)c(OC)c1 | 2.0 | -15.1 | 37.7 | 1.2 | -12.4 | 0.6
COc1cccc(Sc2ccccc2CN(C)C)c1 | 6.0 | 14.1 | 71.8* | 0.9 | x | 0.3
COc1cccc(/C=C/C(=O)c2ccc[nH]2)c1 | 3.0 | 17.0 | 69.8* | 0.8 | x | 0.3
Nc1nc(SCc2c(Cl)cccc2Cl)n[nH]1 | 14.0 | -20.1 | 3.0 | 1.2 | x | 1
Cc1ccc(C(=O)c2coc3c2C(=O)C(=O)c2ccccc2-3)cc1 | -11.0 | 72.2* | 46.4 | 0.3 | x | 0.5
CC/C(=N\NC(=O)c1ccncc1)C12CC3CC(CC(C3)C1)C2 | 4.0 | 14.1 | 93.9* | 0.9 | x | 0.1
C[C@H](CS)C(=O)N1CCC[C@H]1C(=O)O | x | x | x | x | -21.5 | x
Cc1c(C(=O)N2CCOCC2)oc2ccc(S(=O)(=O)N3CCCC3)cc12 | x | x | x | x | 2.1 | x
O=C(c1cc2ccccn2n1)N1CCCC1 | 3.0 | 0.7 | -6.4 | 1 | -16.7 | 1.1
CCCCOc1ccc(S(=O)(=O)NNC(=O)C2Cc3c(ccc4ccccc34)O2)cc1 (stereo not given) | -5.0 | 37.8 | 12.6 | 0.6 | x | 0.9
Cn1c(=O)n(CC(=O)NC2CCCCC2)c(=O)c2ccccc21 | 3.0 | 21.1 | 15.7 | 0.8 | -17.8 | 0.8
COc1cc(OC)cc(C(=O)N2CCC(N3CCCCCC3)CC2)c1 | x | x | x | x | -1.7 | x
COc1ccc(CCN2C(=O)c3[nH]nc(-c4ccccc4O)c3C2c2cccc(Cl)c2)cc1 (stereo not given) | -6.0 | 62.5* | 35.0 | 0.4 | x | 0.7

Source: PubChem (several laboratories)
